Measurements published in ChEMBL document CHEMBL1154745, “Synthesis and biological evaluation of N-aryl-1,4-dihydropyridines as novel antidyslipidemic and antioxidant agents” (2010).

How the values were obtained:
Rattus norvegicus [1] = assay: Antidyslipidemic activity against triton-induced hyperlipidemia in Charles Foster rat assessed as reduction in plasma phospholipid level at 100 mg/kg, po after 18 hrs relative to control; assay type: functional; set-up: scale not given: the % may be the effect or the level left
Outline: (§1)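 Adult male Charles Foster rats (200–225 g) were given Triton WR-1339 400 mg/kg i.p. Test agent was suspended in 0.2% w/v gum acacia in water and dosed orally at the same time. There were five rats per group, and controls received vehicle. At 18 h, retro-orbital blood was taken into EDTA and centrifuged at 2500g, 4 °C, 10 min. Plasma was diluted 1:3 in saline, and lipids were measured by standard enzymatic kits.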

Rattus norvegicus [2] = assay: Antidyslipidemic activity against triton-induced hyperlipidemia in Charles Foster rat assessed as reduction in total cholesterol level at 100 mg/kg, po after 18 hrs relative to control
Rattus norvegicus [3] = assay: Antidyslipidemic activity against triton-induced inhibition of post heparin lipolytic activity in Charles Foster rat at 100 mg/kg, po after 18 hrs; assay type: functional; set-up: scale not given: the % may be the effect or the level left
Outline: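 Triton WR-1339 hyperlipidemia model in male Charles Foster rats (200–225 g): 400 mg/kg i.p. triton plus oral test agent in gum acacia suspension, with five rats per group. After 18 h, post-heparin lipolytic activity was determined by the Wing and Robinson method on plasma, using spectrophotometry and an auto-analyzer.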

Rattus norvegicus [4] = assay: Antidyslipidemic activity against triton-induced hyperlipidemia in Charles Foster rat assessed as reduction in plasma triglyceride level at 100 mg/kg, po after 18 hrs relative to control; assay type: functional; set-up: scale not given: the % may be the effect or the level left; outline: as §1
[5] = Antioxidant activity assessed as hydroxyl radical scavenging activity at 200 ug/ml; assay type: functional
[6] = Antioxidant activity assessed as hydroxyl radical scavenging activity at 100 ug/ml; assay type: functional
[7] = Antioxidant activity assessed as superoxide radical scavenging activity at 200 ug/ml; assay type: functional
Outline: (§2)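 Superoxide was generated enzymatically by xanthine with xanthine oxidase (0.04 U) and nitroblue tetrazolium in 100 mM phosphate buffer, pH 8.2, with or without test agent. Mixtures were incubated at 37 °C for 30 min and stopped with glacial acetic acid. Formazan formation was measured spectrophotometrically.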

[8] = Antioxidant activity assessed as superoxide radical scavenging activity at 100 ug/ml; assay type: functional; outline: as §2
[9] = Antioxidant activity assessed as inhibition of microsomal lipid peroxidation at 100 ug/mL; assay type: functional; set-up: scale not given: the % may be the effect or the level left
Outline: (§3)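 Inhibition of lipid peroxidation in microsomal fractions, sonicated in phosphate buffer, was read out as nmol MDA formed/h/mg protein.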

[10] = Antioxidant activity assessed as inhibition of microsomal lipid peroxidation at 200 ug/mL; assay type: functional; set-up: scale not given: the % may be the effect or the level left; outline: as §3

SMILES	Activity (Rattus norvegicus [1]) [%]	total cholesterol lowering (Rattus norvegicus [2]) [%]	Activity (Rattus norvegicus [3]) [%]	Activity (Rattus norvegicus [4]) [%]	Activity [5] [%]	Activity [6] [%]	Activity [7] [%]	Activity [8] [%]	Activity [9] [%]	Activity [10] [%]
Cc1ccc(C)c(OCCCC(C)(C)C(=O)O)c1 [GEMFIBROZIL]	39.1	37.1	34.2	36.1	–	–	–	–	–	–
CCOC(=O)C1=C(C)N(c2ccccc2)C=CC1c1ccccc1 (centres undefined)	28.5	21.9	16.3	25.3	-29.3	-13.8	-34	-21.5	-19.9	-37.1
CCOC(=O)C1=C(C)N(c2ccccc2)C=CC1c1ccccc1[N+](=O)[O-] (centres undefined)	5.7	14	12.3	10.5	-26.9	-11.5	-33.6	-20.6	-19.2	-25.1
COC(=O)C1=C(C)N(c2ccccc2)C=CC1c1ccc(OC)cc1 (centres undefined)	18.7	18.1	9.8	18.7	-27.7	-18.3	-44.8	-29.8	-17.6	-30.3
CCOC(=O)C1=C(C)N(c2ccc(Cl)cc2)C=CC1c1ccccc1 (centres undefined)	16.5	16	8.3	9.8	-31.1	-20.8	-37.4	-19.1	–	-34.4
COC(=O)C1=C(C)N(c2cccc(C)c2C)C=C(C)C1c1ccccc1 (centres undefined)	23.9	24.1	23.7	25.7	-29.3	-19.7	-32.2	-23.6	-22.7	-33.1
Oc1ncnc2[nH]ncc12	–	–	–	–	–	–	-77.5	-66.4	–	–
CC1=C(C(=O)OC(C)(C)C)C(c2ccccc2)C=CN1c1ccccc1 (centres undefined)	12.8	11.5	8.4	11	-37.1	-23.1	-52.9	-30.7	-35.7	-42.1
COC(=O)C1=C(C)N(c2ccccc2)C=C(C)C1c1ccccc1 (centres undefined)	11	11	8.4	8.1	-33.1	-14.1	-48	-21.1	-22.7	-37.4
COC(=O)C1=C(C)N(c2ccccc2)C=CC1c1ccccc1 (centres undefined)	21.3	24.8	10.9	18.7	-23	-26.9	-43	-25.9	-21.5	-37.3
CCOC(=O)C1=C(C)N(c2ccc(C)cc2)C=CC1c1ccccc1 (centres undefined)	23.7	18.7	24.9	21.2	-32.7	-20.7	-35.8	-22.9	-23.5	-38.4
Cc1c(C)c2c(c(C)c1O)CC[C@@](C)(CCC[C@H](C)CCC[C@H](C)CCCC(C)C)O2	–	–	–	–	–	–	–	–	-43.9	-52.1
CCOC(=O)C1=C(C)N(c2ccc(F)cc2)C=CC1c1ccccc1 (centres undefined)	15.3	17	8.1	13.6	-25.5	-10.9	-42.5	-25.7	-28.5	-35.8
CC1=C(C(=O)OC(C)(C)C)C(c2ccccc2)C=CN1c1ccc(Cl)cc1 (centres undefined)	13.5	15.5	8.9	11.5	-34.6	-19.2	-48	-24.5	-18.5	-26.6
COC(=O)C1=C(C)N(c2ccc(OC)cc2)C=C(C)C1c1ccccc1 (centres undefined)	15.3	15	14.7	20.7	-22.6	-13.9	-34.7	-19.8	-14.7	-28.9
CCOC(=O)C1=C(C)N(c2ccc(Br)cc2)C=CC1c1ccccc1 (centres undefined)	12.5	18.3	12	12.1	-35.7	-14.8	-28.4	-18.7	-20.7	-32.1
COC(=O)C1=C(C)N(c2cccc(Cl)c2)C=C(C)C1c1ccccc1 (centres undefined)	13.4	12.2	13.9	8.9	-23	-12	-35.3	-21.3	-16.2	-22.8
OC[C@@H](O)[C@@H](O)[C@H](O)[C@H](O)CO	–	–	–	–	-44.5	-31.2	–	–	–	–
